Results from ChEMBL document CHEMBL1126195, “A new, general synthetic route to multidentate N,S ligands for use in technetium-99m radiopharmaceuticals. Preparation of diamido disulfur, diamino dithiol, and tripodal N3S3 prototypes. Comparative biodistributions of [99mTcvO-DADS]- analogues which contain 5,5,5- and 5,7,5-membered chelate ring …” (J Med Chem, 1992).

Tests used:
Rattus norvegicus [1] = species: Rattus norvegicus; assay: Biodistribution was reported in rat blood after 1 min.; type: ADME, organism-based; details: in vivo
How it was run: (§1)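 Female Sprague-Dawley rats (~200 g average, n = 3 per time point) were anesthetized with Metofane. They received 0.2 mL of 99mTc complex (50 µCi) by jugular vein injection. Rats were killed by cervical dislocation at early times or CO2 at later times. Blood (1 mL), brain, heart, a liver sample and one kidney were weighed and gamma-counted (100-150 keV) against standards. Values are average % injected dose/organ.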

Rattus norvegicus [2] = species: Rattus norvegicus; assay: Biodistribution was reported in rat kidney after 30 min.; type: ADME, organism-based; details: in vivo, 0.5 h; how it was run: as §1
Rattus norvegicus [3] = species: Rattus norvegicus; assay: Biodistribution was reported in rat blood after 15 min.; type: ADME, organism-based; details: in vivo, 0.25 h; how it was run: as §1
Rattus norvegicus [4] = species: Rattus norvegicus; assay: Biodistribution was reported in rat heart after 1 min.; type: ADME, organism-based; details: in vivo; how it was run: as §1
Rattus norvegicus [5] = species: Rattus norvegicus; assay: Biodistribution was reported in rat brain after 1 min.; type: ADME, organism-based; details: in vivo; how it was run: as §1
Rattus norvegicus [6] = species: Rattus norvegicus; assay: Biodistribution was reported in rat kidney after 15 min.; type: ADME, organism-based; details: in vivo, 0.25 h; how it was run: as §1
Rattus norvegicus [7] = species: Rattus norvegicus; assay: Biodistribution was reported in rat kidney after 5 min.; type: ADME, organism-based; details: in vivo; how it was run: as §1
Rattus norvegicus [8] = species: Rattus norvegicus; assay: Biodistribution was reported in rat heart after 5 min.; type: ADME, organism-based; details: in vivo; how it was run: as §1
Rattus norvegicus [9] = species: Rattus norvegicus; assay: Biodistribution was reported in rat kidney after 60 min.; type: ADME, organism-based; details: in vivo, 1 h; how it was run: as §1
Rattus norvegicus [10] = species: Rattus norvegicus; assay: Biodistribution was reported in rat brain after 30 min.; type: ADME, organism-based; details: in vivo, 0.5 h; how it was run: as §1
Rattus norvegicus [11] = species: Rattus norvegicus; assay: Biodistribution was reported in rat liver after 60 min.; type: ADME, organism-based; details: in vivo, 1 h; how it was run: as §1
Rattus norvegicus [12] = species: Rattus norvegicus; assay: Biodistribution was reported in rat blood after 30 min.; type: ADME, organism-based; details: in vivo, 0.5 h; how it was run: as §1
Rattus norvegicus [13] = species: Rattus norvegicus; assay: Biodistribution was reported in rat liver after 15 min.; type: ADME, organism-based; details: in vivo, 0.25 h; how it was run: as §1
Rattus norvegicus [14] = species: Rattus norvegicus; assay: Biodistribution was reported in rat brain after 15 min.; type: ADME, organism-based; details: in vivo, 0.25 h; how it was run: as §1
Rattus norvegicus [15] = species: Rattus norvegicus; assay: Biodistribution was reported in rat heart after 30 min.; type: ADME, organism-based; details: in vivo, 0.5 h; how it was run: as §1
Rattus norvegicus [16] = species: Rattus norvegicus; assay: Biodistribution was reported in rat liver after 5 min.; details: in vivo
Rattus norvegicus [17] = species: Rattus norvegicus; assay: Biodistribution was reported in rat heart after 15 min.; type: ADME, organism-based; details: in vivo, 0.25 h; how it was run: as §1
Rattus norvegicus [18] = species: Rattus norvegicus; assay: Biodistribution was reported in rat blood after 60 min.; type: ADME, organism-based; details: in vivo, 1 h; how it was run: as §1
Rattus norvegicus [19] = species: Rattus norvegicus; assay: Biodistribution was reported in rat brain after 60 min.; type: ADME, organism-based; details: in vivo, 1 h; how it was run: as §1
Rattus norvegicus [20] = species: Rattus norvegicus; assay: Biodistribution was reported in rat kidney after 1 min.; type: ADME, organism-based; details: in vivo; how it was run: as §1
Rattus norvegicus [21] = species: Rattus norvegicus; assay: Biodistribution was reported in rat brain after 5 min.; type: ADME, organism-based; details: in vivo; how it was run: as §1
Rattus norvegicus [22] = species: Rattus norvegicus; assay: Biodistribution was reported in rat liver after 1 min.; type: ADME, organism-based; details: in vivo; how it was run: as §1
Rattus norvegicus [23] = species: Rattus norvegicus; assay: Biodistribution was reported in rat heart after 60 min.; type: ADME, organism-based; details: in vivo, 1 h; how it was run: as §1
Rattus norvegicus [24] = species: Rattus norvegicus; assay: Biodistribution was reported in rat liver after 30 min.; type: ADME, organism-based; details: in vivo, 0.5 h; how it was run: as §1
Rattus norvegicus [25] = species: Rattus norvegicus; assay: Biodistribution was reported in rat blood after 5 min.; type: ADME, organism-based; details: in vivo; how it was run: as §1

Row | Dose/organ (Rattus norvegicus [1]) | Dose/organ (Rattus norvegicus [2]) | Dose/organ (Rattus norvegicus [3]) | Dose/organ (Rattus norvegicus [4]) | Dose/organ (Rattus norvegicus [5]) | Dose/organ (Rattus norvegicus [6]) | Dose/organ (Rattus norvegicus [7]) | Dose/organ (Rattus norvegicus [8]) | Dose/organ (Rattus norvegicus [9]) | Dose/organ (Rattus norvegicus [10]) | Dose/organ (Rattus norvegicus [11]) | Dose/organ (Rattus norvegicus [12]) | Dose/organ (Rattus norvegicus [13]) | Dose/organ (Rattus norvegicus [14]) | Dose/organ (Rattus norvegicus [15]) | Dose/organ (Rattus norvegicus [16]) | Dose/organ (Rattus norvegicus [17]) | Dose/organ (Rattus norvegicus [18]) | Dose/organ (Rattus norvegicus [19]) | Dose/organ (Rattus norvegicus [20]) | other results | SMILES
1 | 24.64% | 1% | 3.64% | 0.17% | 0.05% | 1.2% | 1.6% | 0.1% | 0.92% | 0.01% | 47.68% | 2.52% | 71.36% | 0.01% | 0.04% | 61.6% | 0.1% | 2.1% | 0% | 2.2% | Dose/organ (Rattus norvegicus [21]): 0.01%; Dose/organ (Rattus norvegicus [22]): 66.32%; Dose/organ (Rattus norvegicus [23]): 0.03%; Dose/organ (Rattus norvegicus [24]): 61.12%; Dose/organ (Rattus norvegicus [25]): 5.18% | O=C(CSC(=O)c1ccccc1)NCC(c1ccccc1)C(CNC(=O)CSC(=O)c1ccccc1)c1ccccc1 (stereo not given)
2 | 31.08% | 1.92% | 4.62% | 0.38% | 0.06% | 5.04% | 5.4% | 0.18% | 1.14% | 0% | 0.56% | 0.98% | 3.84% | 0.01% | 0.02% | 6.96% | 0.08% | 0.56% | 0% | 16.5% | Dose/organ (Rattus norvegicus [21]): 0.03%; Dose/organ (Rattus norvegicus [22]): 17.44%; Dose/organ (Rattus norvegicus [23]): 0.01%; Dose/organ (Rattus norvegicus [24]): 0.88%; Dose/organ (Rattus norvegicus [25]): 9.52% | O=C(CSC(=O)c1ccccc1)NCCCCNC(=O)CSC(=O)c1ccccc1
